In ChEMBL document CHEMBL3576820, “Discovery of benzimidazole oxazolidinediones as novel and selective nonsteroidal mineralocorticoid receptor antagonists” (ACS Med Chem Lett, 2015):
Active and inactive are the calls of the source. No cut-off for these calls is given here.

Tests used:
Progesterone receptor = target: T1, Progesterone receptor (Homo sapiens, UniProt P06401); test: Antagonist activity at human progesterone receptor beta expressed in human U2OS cells assessed as inhibition of D(-)-norgestrel-induced protein interaction with steroid receptor co-activator peptide after overnight incubation by beta-galactosidase reporter gene assay; type: cell-based
T1 sequence (P06401 whole entry): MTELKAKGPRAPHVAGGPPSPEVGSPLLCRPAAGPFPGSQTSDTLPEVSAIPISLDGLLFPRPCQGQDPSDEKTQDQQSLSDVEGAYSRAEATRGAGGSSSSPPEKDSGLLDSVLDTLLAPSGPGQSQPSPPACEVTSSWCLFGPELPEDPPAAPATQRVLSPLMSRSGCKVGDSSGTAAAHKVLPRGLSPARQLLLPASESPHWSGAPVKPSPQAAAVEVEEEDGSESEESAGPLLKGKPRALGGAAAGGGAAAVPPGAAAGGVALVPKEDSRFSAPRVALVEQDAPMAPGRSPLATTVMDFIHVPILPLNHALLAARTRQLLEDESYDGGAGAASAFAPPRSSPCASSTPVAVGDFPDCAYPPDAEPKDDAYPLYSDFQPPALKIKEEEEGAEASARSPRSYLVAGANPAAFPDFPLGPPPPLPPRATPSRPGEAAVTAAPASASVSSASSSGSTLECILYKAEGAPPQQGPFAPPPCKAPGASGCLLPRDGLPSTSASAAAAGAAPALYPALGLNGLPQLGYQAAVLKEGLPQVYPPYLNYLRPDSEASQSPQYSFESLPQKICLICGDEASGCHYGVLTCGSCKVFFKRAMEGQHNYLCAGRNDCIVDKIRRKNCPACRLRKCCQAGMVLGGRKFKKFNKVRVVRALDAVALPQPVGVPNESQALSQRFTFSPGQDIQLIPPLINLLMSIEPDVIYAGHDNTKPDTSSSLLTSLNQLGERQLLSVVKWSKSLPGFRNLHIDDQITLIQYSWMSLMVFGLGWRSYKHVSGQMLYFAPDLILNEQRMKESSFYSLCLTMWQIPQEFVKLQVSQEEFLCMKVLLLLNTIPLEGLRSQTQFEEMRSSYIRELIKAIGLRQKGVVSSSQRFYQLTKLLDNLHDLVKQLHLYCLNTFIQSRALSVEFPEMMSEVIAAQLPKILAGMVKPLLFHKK

[1] = target: T2, Mineralocorticoid receptor (Homo sapiens, UniProt P08235); test: Antagonist activity at human mineralocorticoid receptor overexpressed in CHOK1 cells assessed as inhibition of aldosterone-induced protein interaction with coactivator peptide after 6 hrs by luminescence assay; type: cell-based, CHO-K1
T2 sequence (P08235 whole entry): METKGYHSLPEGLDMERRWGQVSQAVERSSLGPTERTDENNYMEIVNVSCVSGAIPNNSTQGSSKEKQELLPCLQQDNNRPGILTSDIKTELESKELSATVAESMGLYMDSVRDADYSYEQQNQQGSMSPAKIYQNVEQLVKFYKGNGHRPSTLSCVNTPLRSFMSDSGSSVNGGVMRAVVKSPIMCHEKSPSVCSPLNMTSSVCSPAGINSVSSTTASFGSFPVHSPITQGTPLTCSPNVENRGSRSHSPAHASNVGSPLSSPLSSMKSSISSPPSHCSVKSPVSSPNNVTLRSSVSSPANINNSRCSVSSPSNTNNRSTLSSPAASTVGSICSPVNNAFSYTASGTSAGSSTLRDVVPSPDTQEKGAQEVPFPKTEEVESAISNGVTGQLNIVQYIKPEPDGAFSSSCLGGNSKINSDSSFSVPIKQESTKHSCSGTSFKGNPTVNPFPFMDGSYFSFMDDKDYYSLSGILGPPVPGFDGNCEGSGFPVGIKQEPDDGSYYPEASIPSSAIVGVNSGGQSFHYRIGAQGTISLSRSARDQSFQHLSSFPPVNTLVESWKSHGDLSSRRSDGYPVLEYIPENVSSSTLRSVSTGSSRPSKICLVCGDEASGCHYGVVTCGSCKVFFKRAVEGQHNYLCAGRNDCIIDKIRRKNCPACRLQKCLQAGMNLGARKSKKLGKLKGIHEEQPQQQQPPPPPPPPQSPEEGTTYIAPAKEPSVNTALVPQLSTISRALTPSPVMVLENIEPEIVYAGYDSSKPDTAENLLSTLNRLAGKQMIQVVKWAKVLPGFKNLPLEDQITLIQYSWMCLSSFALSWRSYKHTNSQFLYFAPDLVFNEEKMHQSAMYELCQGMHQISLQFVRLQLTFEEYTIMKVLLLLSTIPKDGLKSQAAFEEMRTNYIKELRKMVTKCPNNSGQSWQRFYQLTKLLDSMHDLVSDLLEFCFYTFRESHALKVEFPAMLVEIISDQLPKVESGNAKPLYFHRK

[2] = Metabolic stability in human liver microsomes assessed as compound remaining at 1 uM after 0.5 hrs; type: ADME; settings: read-out: Stability
[3] = target: T3, Mineralocorticoid receptor (Homo sapiens) (UniProt P08235); test: Agonist activity at human mineralocorticoid receptor by cell-based assay
T3 sequence (whole entry): T2 sequence (P08235 whole entry)

[4] = Plasma clearance in Wistar han rat at 2 mg/kg, po and 1 mg/kg, iv; type: ADME, organism-based
How it was run: (§1)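 Wistar Han rats. IV dose 1 mg/kg in DMSO/PEG200/water (10:60:30), n=2. Oral dose 2 mg/kg in imwitor/tween (1:1) by gavage, n=3. Values are averages. Derived: F%, plasma clearance, Vdss, terminal half-life and oral AUC normalized to dose.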

[5] = Volume of distribution at steady state in Wistar han rat at 2 mg/kg, po and 1 mg/kg, iv; type: ADME, organism-based; settings: in vivo, read-out: Vdss; how it was run: as §1

| SMILES | IC50 (Progesterone receptor) | IC50 [1] | remaining at 0.5 h, 1 µM [2] | Activity [3] | clearance [4] | Vd [5] |
| --- | --- | --- | --- | --- | --- | --- |
| C[C@H](c1ccc(F)cc1)N1C(=O)O[C@](Cc2ccccc2)(c2nc3c(NS(C)(=O)=O)cccc3[nH]2)C1=O | 8.2 µM | 0.21 µM | 46% | inactive | 55 mL/min/kg | 3.2 L/kg |
| Cc1nocc1-c1ccc2[nH]c([C@@]3(Cc4ccccc4)OC(=O)N([C@H](C)c4ccc(F)cc4)C3=O)nc2c1 | 2.8 µM | 0.039 µM | 27% | inactive | 20 mL/min/kg | 1.9 L/kg |
| C[C@H](c1ccc(F)cc1)N1C(=O)O[C@](Cc2ccccc2)(c2nc3cc(N4CCOCC4)ccc3[nH]2)C1=O | 1.9 µM | 0.04 µM | 81% | inactive | 67 mL/min/kg | 2.3 L/kg |
| C[C@H](c1ccc(F)cc1)N1C(=O)O[C@](Cc2ccccc2)(c2nc3cc(NS(C)(=O)=O)ccc3[nH]2)C1=O | 4.9 µM | 0.22 µM | 93% | inactive | 32 mL/min/kg | 1.8 L/kg |
| C[C@H](c1ccc(F)cc1)N1C(=O)O[C@](Cc2ccccc2)(c2nc3cc(C(F)(F)F)ccc3[nH]2)C1=O | 3.2 µM | 0.12 µM | 89% | inactive | 33 mL/min/kg | 3.4 L/kg |

Continued, values first:

| IC50 (Progesterone receptor) | IC50 [1] | remaining at 0.5 h, 1 µM [2] | Activity [3] | clearance [4] | Vd [5] | SMILES |
| --- | --- | --- | --- | --- | --- | --- |
| 2.9 µM | 0.034 µM | 94% | inactive | 80 mL/min/kg | 5 L/kg | C[C@H](c1ccc(F)cc1)N1C(=O)O[C@](Cc2ccccc2)(c2nc3cc(-c4cccnc4)ccc3[nH]2)C1=O |
| 2.4 µM | 0.16 µM | 55% | inactive | 47 mL/min/kg | 4.6 L/kg | C[C@H](c1ccc(F)cc1)N1C(=O)O[C@](Cc2ccccc2)(c2nc3cc(Cl)ccc3[nH]2)C1=O |
| 2.9 µM | 0.12 µM | 86% | inactive | 19 mL/min/kg | 1.6 L/kg | C[C@H](c1ccc(F)cc1)N1C(=O)O[C@](Cc2ccccc2)(c2nc3cc(-c4cc[nH]n4)ccc3[nH]2)C1=O |
